Measurements: ChEMBL document CHEMBL1268842, “Discovery of N-benzyl-2-[(4S)-4-(1H-indol-3-ylmethyl)-5-oxo-1-phenyl-4,5-dihydro-6H-[1,2,4]triazolo[4,3-a][1,5]benzodiazepin-6-yl]-N-isopropylacetamide, an orally active, gut-selective CCK1 receptor agonist for the potential treatment of obesity” (Bioorg Med Chem Lett, 2010)
In brackets after ≈: the same amount, converted by molar mass. Activity calls are given as the source filed them. The calls are words filed in the database; no cut-off is given here.

Tests used:
[1] = Intrinsic clearance in human liver microsomes; assay type: ADME, Microsome
[2] = system: Rattus norvegicus; test: Antiobesity activity in Sprague-Dawley rat assessed as reduction in spontaneous food intake at 6 mg/kg, po measured at 4 hrs; assay type: functional
Summary of the method: (§1)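 Rats were dosed orally at 6 mg/kg, as amorphous material unless stated or as a solid spray-dried dispersion (SDD). Spontaneous food intake was measured against vehicle at 4 h post-dose, and at 12 h where stated. Significance was P <0.05 versus vehicle unless noted.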

[3] = Biliary clearance in Sprague-Dawley rat assessed as parent compound excretion into bile at 3 mg/kg, iv by HPLC/MS/MS analysis; assay type: ADME, organism-based; set-up: dose 3 mg/kg, route intravenous; settings: read-out: Activity
[4] = target: T1, Cholecystokinin receptor type A (Homo sapiens, UniProt P32238); test: Agonist activity at human CCK1 receptor expressed in CHO cells assessed as induction of calcium release by FLIPR assay; assay type: functional, cell-based
T1 sequence (P32238 whole entry): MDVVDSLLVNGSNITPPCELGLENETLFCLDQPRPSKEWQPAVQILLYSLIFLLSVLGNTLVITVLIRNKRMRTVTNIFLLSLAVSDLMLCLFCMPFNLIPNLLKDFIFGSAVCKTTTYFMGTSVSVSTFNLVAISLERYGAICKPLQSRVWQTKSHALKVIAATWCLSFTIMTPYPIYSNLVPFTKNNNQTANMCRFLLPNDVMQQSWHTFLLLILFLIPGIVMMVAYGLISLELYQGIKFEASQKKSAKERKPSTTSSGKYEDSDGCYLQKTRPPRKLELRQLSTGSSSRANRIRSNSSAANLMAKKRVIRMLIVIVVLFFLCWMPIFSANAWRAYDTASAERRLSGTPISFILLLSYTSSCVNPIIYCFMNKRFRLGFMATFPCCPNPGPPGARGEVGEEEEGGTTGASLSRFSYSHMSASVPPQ
Summary of the method: (§2)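 Calcium release was measured by FLIPR at the human CCK1 receptor. EC50 and efficacy were expressed as % agonism versus CCK-8. Values are mean ± standard error of at least three independent experiments.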

[5] = system: Mus musculus; test: Induction of emptying of gallbladder in C57BL/6J mouse at 6 mg/kg, po measured at 24 hrs; assay type: functional
Summary of the method: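 Mice dosed orally; compound given as amorphous solid unless noted, with one analog in spray-dried dispersion formulation. Read-out is % gallbladder emptying after dosing.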

[6] = Kinetic solubility of the compound at pH 6.5; assay type: physicochemical; settings: buffer
[7] = target: T1, Cholecystokinin receptor type A; test: Displacement of [125I]CCK8 from human CCK1 receptor expressed in CHO cells; assay type: cell-based
Summary of the method: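 Binding IC50 at the human CCK1 receptor. Values are mean ± standard error of at least three independent experiments.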

[8] = target: T2, Cholecystokinin receptor type A (Rattus norvegicus, UniProt P30551); test: Agonist activity at rat CCK1 receptor expressed in CHO cells assessed as induction of calcium release by FLIPR assay; assay type: functional, cell-based
T2 sequence (P30551 whole entry): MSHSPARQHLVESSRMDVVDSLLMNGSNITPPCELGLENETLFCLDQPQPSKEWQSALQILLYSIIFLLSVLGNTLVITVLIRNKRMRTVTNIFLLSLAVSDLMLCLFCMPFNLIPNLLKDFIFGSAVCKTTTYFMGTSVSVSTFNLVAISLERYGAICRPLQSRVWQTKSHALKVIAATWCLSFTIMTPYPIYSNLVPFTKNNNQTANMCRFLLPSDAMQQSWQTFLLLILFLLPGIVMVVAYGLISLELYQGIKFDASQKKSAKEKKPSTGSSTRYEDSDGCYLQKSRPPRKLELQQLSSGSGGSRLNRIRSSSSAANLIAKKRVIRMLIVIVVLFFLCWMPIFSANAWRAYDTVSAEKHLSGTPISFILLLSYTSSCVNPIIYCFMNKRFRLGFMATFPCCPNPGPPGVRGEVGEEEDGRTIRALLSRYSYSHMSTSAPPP
Summary of the method: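 Calcium release was measured by FLIPR at the rat CCK1 receptor to give EC50. Values are mean ± standard error of at least two independent experiments.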

[9] = target: T3, Cholecystokinin receptor type A (Homo sapiens) (UniProt P32238); test: Agonist activity at human CCK1 receptor expressed in CHO cells assessed as induction of calcium release by FLIPR assay relative to CCK8; assay type: functional, cell-based; summary of the method: as §2
T3 sequence (whole entry): T1 sequence (P32238 whole entry)

[10] = target: T2, Cholecystokinin receptor type A; test: Displacement of [125I]CCK8 from rat CCK1 receptor expressed in CHO cells; assay type: cell-based
Summary of the method: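 Binding IC50 at the rat CCK1 receptor. Values are mean ± standard error of at least two independent experiments.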

[11] = Lipophilicity, log D of the compound at pH 7.4; assay type: physicochemical; settings: buffer
[12] = system: Mus musculus; test: Induction of emptying of gallbladder in C57BL/6J mouse at 6 mg/kg, po measured at 1 hr; assay type: functional
Summary of the method: (§3)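 Mouse gallbladder emptying model. Compounds were given orally, as amorphous material unless noted or as an SDD formulation where stated. Gallbladder emptying (%) was read at 1 h after 6 mg/kg. Gallbladder refilling was assessed at 24 h.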

[13] = target: T4, Gastrin/cholecystokinin type B receptor (Homo sapiens) (UniProt P32239); test: Agonist activity at CCK2 receptor assessed as calcium mobilization by FLIPR assay; assay type: functional
T4 sequence (whole entry): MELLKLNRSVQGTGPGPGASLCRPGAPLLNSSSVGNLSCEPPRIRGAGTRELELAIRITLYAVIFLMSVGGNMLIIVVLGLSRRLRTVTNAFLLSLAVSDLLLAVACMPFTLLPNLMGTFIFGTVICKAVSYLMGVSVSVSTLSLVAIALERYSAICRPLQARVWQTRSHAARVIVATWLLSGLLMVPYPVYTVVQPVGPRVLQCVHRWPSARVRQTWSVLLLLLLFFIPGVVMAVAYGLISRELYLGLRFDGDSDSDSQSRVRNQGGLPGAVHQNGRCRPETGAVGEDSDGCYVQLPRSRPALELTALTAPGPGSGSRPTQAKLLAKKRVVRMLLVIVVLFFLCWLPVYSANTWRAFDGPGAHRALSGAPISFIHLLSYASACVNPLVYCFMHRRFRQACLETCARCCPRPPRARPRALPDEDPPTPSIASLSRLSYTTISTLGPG

[14] = target: T4, Gastrin/cholecystokinin type B receptor (Homo sapiens); test: Agonist activity at CCK2 receptor by [35S]GTPgammaS binding assay; assay type: functional
[15] = system: Rattus norvegicus; test: Antiobesity activity in Sprague-Dawley rat assessed as reduction in spontaneous food intake at 6 mg/kg, po administered via SDD formulation measured at 4 hrs; assay type: functional; summary of the method: as §1
[16] = Plasma clearance in Sprague-Dawley rat at 3 mg/kg, iv by HPLC/MS/MS analysis; assay type: ADME, organism-based; set-up: dose 3 mg/kg, route intravenous
Summary of the method: (§4)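 Male Sprague-Dawley rats, n of 3, given a single 3.0 mg/kg iv dose or 6.0 mg/kg po dose. Plasma exposure was followed over time. Values are mean with standard deviation.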

[17] = organism: Rattus norvegicus; settings: Sprague-Dawley, 6 mg/kg
[18] = system: Rattus norvegicus; test: Tmax in Sprague-Dawley rat at 6 mg/kg, po by HPLC/MS/MS analysis; assay type: ADME, organism-based; set-up: dose 6 mg/kg, route oral; settings: in vivo; summary of the method: as §4
[19] = system: Rattus norvegicus; test: Antiobesity activity in Sprague-Dawley rat assessed as reduction in spontaneous food intake at 6 mg/kg, po measured at 4 hrs relative to vehicle; assay type: functional; set-up: scale not given: the % may be the effect or the level left; summary of the method: as §1
[20] = system: Rattus norvegicus; test: fCmax in Sprague-Dawley rat at 6 mg/kg, po by HPLC/MS/MS analysis; assay type: ADME, organism-based; set-up: dose 6 mg/kg, route oral; settings: in vivo; summary of the method: as §4
[21] = Oral bioavailability in Sprague-Dawley rat at 6 mg/kg by HPLC/MS/MS analysis; assay type: ADME, organism-based; settings: in vivo; summary of the method: as §4
[22] = AUC (0 to tlast) in Sprague-Dawley rat at 3 mg/kg, iv by HPLC/MS/MS analysis; assay type: ADME, organism-based; set-up: dose 3 mg/kg, route intravenous; settings: plasma; summary of the method: as §4
[23] = system: Mus musculus; test: Induction of emptying of gallbladder in C57BL/6J mouse at 6 mg/kg, po administered via SDD formulation measured at 1 hr; assay type: functional; summary of the method: as §3
[24] = Volume of distribution at steady state in Sprague-Dawley rat at 3 mg/kg, iv by HPLC/MS/MS analysis; assay type: ADME, organism-based; set-up: dose 3 mg/kg, route intravenous; settings: in vivo, read-out: Vdss; summary of the method: as §4
[25] = Blood clearance predicted from rat liver microsomes; settings: whole blood
[26] = system: Rattus norvegicus; test: Antiobesity activity in Sprague-Dawley rat assessed as reduction in spontaneous food intake at 6 mg/kg, po measured at 4 hrs in presence of 20 mg/kg CCK1R antagonist lorglumide relative to vehicle; assay type: functional
[27] = Cmax in Sprague-Dawley rat at 6 mg/kg, po by HPLC/MS/MS analysis; assay type: ADME, organism-based; set-up: dose 6 mg/kg, route oral; settings: in vivo; summary of the method: as §4
[28] = system: Rattus norvegicus; test: Biliary clearance in Sprague-Dawley rat at 3 mg/kg, iv by HPLC/MS/MS analysis; assay type: ADME, organism-based; set-up: dose 3 mg/kg, route intravenous; settings: in vivo
[29] = Half life in Sprague-Dawley rat at 3 mg/kg, iv by HPLC/MS/MS analysis; assay type: ADME, organism-based; set-up: dose 3 mg/kg, route intravenous; settings: in vivo; summary of the method: as §4
[30] = AUC (0 to tlast) in Sprague-Dawley rat at 6 mg/kg, po by HPLC/MS/MS analysis; assay type: ADME, organism-based; set-up: dose 6 mg/kg, route oral; settings: plasma; summary of the method: as §4

Compound	CLint scaled [1] [mL/min/kg]	inhibition in vivo at 6 mg/kg [2] [%]	EC50 [4] [nM]	solubility kinetic [6] [µM]	IC50 [7] [nM]	EC50 [8] [nM]	Activity [9] [%]	IC50 [10] [nM]	logD ([11]; read-out: logD)	Activity [12] [%]	Activity [13]	Activity [14]	further results
CC(C)N(C(=O)CN1C(=O)[C@H](NC(=O)Nc2cccc(C(=O)O)c2)C(=O)N(c2ccccc2)c2ccccc21)c1ccccc1	< 8	52	283	499 (≈ 302 µg/mL)	131	63.8	62.8	52.6	1.09	82	–	–	dose excreted [3]: 65%; Activity [5]: 91.4%
CC(C)N(Cc1ccccc1)C(=O)CN1C(=O)C(Cc2n[nH]c3ccccc23)c2nnc(-c3ccccc3)n2-c2ccccc21 (stereo unspecified)	39.5	43	522	2.26 (≈ 1.35 µg/mL)	48.5	481	72.3	21	3.16	86.3	inactive	inactive	–
CC(C)N(Cc1ccccc1)C(=O)CN1C(=O)[C@@H](Cc2c[nH]c3ccccc23)c2nnc(-c3ccccc3)n2-c2ccccc21 [CE-326597]	199	–	–	0.94 (≈ 0.559 µg/mL)	–	–	53	–	–	–	inactive	inactive	inhibition in vivo at 6 mg/kg [15]: 56%; clearance [16]: 41.7 mL/min/kg; inhibition [17]: Active; Tmax [18]: 1.33 h; Activity [19]: -56%; fCmax [20]: 0.98 nM; bioavailability [21]: 1%; AUC(0-t) [22]: 1190 ng·h/mL; Activity [23]: 91%; Vd [24]: 3.7 L/kg; clearance [25]: 47 mL/min/kg; inhibition (INH) [26]: 2.4%; Cmax [27]: 14.6 ng/mL; CL_biliary [28]: 0.0277 mL/min/kg; half-life [29]: 1.37 h; AUC(0-t) [30]: 42.5 ng·h/mL; logD [11]: 3.39
